Compounds with a hit are over-represented: about 4.8% of the library has one in this group of screens.
Beta cell apopt – beta cell apoptosis inhibition; INS-1E cytokine-induced death, ATP luminescence, 48 h; percent of positive-control rescue, neutral wells zero; protection from apoptosis, % (concentration not given with the values); 300,000 compounds, 0.8% hits;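 active means Every replicate reaches about 75%, or at least half do and their mean reaches it too, limit read from the data; inconclusive means At least half of replicates reach the limit but their mean does not; inactive means Under half of replicates reach the limit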;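 further: higher means more ATP so stronger rescue from cytokine killing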
WT yeast gro inh – growth inhibition of WT yeast, mitochondrial fusion screen; mitochondrial fusion phenotypic screen, WT strain; inhibition, % at 10 µM; 190,000 compounds, 2.1% hits; AID 1362; in the data active means inhibition above about 58%; tested in S. cerevisiae
T cruzi inh – T. cruzi replication inhibition; T. cruzi beta-gal in NIH3T3, luminescence, 90 h; inhibition, % (no concentration beside the values); 300,000 compounds, 1.4% hits;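 active means mean inhibition across valid replicates above about 55%, limit read from the data; inconclusive means mean below that limit but half or more replicates reach it; inactive means mean below it, under half of replicates reach it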;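 further: signal also drops with host cell toxicity which is not excluded here; higher percent means less beta-gal luminescence so fewer parasites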
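compound dosing = single 50 nL compound addition per well in DMSO | material = NIH/3T3 host cells with β-galactosidase reporter T. cruzi | input = 5,000 host fibroblasts per well | timing = ≥90 h infection period, 3 h prior cell attachment | read-out basis = percent inhibition of parasite-derived β-gal signal | detection = GalScreen β-gal luminescence, detergent lysis, 60 min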
Efflux pump mplx – antifungal efflux pump inhibition, Nile Red retention; S. cerevisiae Candida pump triplex; inhibition, % at 10 µM; 330,000 compounds, 0.44% hits; AID 485275;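 active means plate passing quality check with inhibition over a set limit, or well fluorescence over plate mean plus 4 SD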;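 further: Nile Red retained in pooled yeast measured as flow cytometry median fluorescence; higher means more Nile Red kept so more efflux inhibition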
Mot1-301 SUMO – inhibitors of SUMOylation pathway: yeast Mot1-301 growth rescue; S. cerevisiae Mot1-301 growth rescue, ATP luminescence, 38.5C; percent above DMSO median, 100 means doubled; growth rescue, % at 18.8 µM; 320,000 compounds, 1% hits;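 active means every valid replicate shows activation above 250% relative to neutral control wells; inactive means the rest, any valid replicate at or below 250%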
CSC inhib – cancer stem cell inhibition; 300,000 compounds, 1.1% hits; cancer stem cell-like cells viability, luminescence; inhibition, % at 7.5 µM; in the data active means inhibition above about 75%; inconclusive means no clear call, values can overlap the other calls; tested in HMLE shEcad cells
A number is an active result; - = inactive; ? = inconclusive; . = no result given.

SMILES	Beta cell apopt	WT yeast gro inh	T cruzi inh	Efflux pump mplx	Mot1-301 SUMO	CSC inhib
CCN(CC)CCCNC(=O)CCC(=O)Nc1ccc2nc(N3CCCCC3)cc(C)c2c1	-	-	-	-	889	-
COc1ccccc1N1CC(C)(C)C(=O)N(C(=O)c2ccc(Cl)cc2)C1=S	85	.	-	-	-	-
CCC(CC)c1nnc(NC(=O)c2cc(C(=O)OC)cc([N+](=O)[O-])c2)s1	-	-	-	-	400	-
COc1cccc(OCCCn2cc(/C=C3/C(=N)N4C=C(C)SC4=NC3=O)c3ccccc32)c1	-	-	57	-	-	-
Cc1cccc(NC(=S)Nc2cccc(C)n2)n1	-	.	-	-	-	-
O=C(O)c1cccc(NS(=O)(=O)c2ccc(C3CCCCC3)cc2)c1	-	-	-	-	-	-
O=C(COc1ccccc1)N/N=C/c1ccc([N+](=O)[O-])o1	-	-	82.6	-	-	-
Nc1c(Cl)ncnc1N/N=C/c1cccnc1	.	.	-	-	-	-
Cc1ccc2c(c1)C(=O)N1[C@H]3c4cc(C)ccc4OC[C@@H]3[C@H](c3ccccc3)[C@]1(C)C(=O)N2	-	.	.	-	-	-
Cc1noc(C)c1COc1ccc(C(=O)NNC(=O)c2ccccc2O)cc1	-	.	-	-	-	-
CCC(C)NC(=O)c1ccccc1NC(=O)c1ccc(CSc2ccccc2)cc1 (configuration not stated)	-	-	-	-	-	-
CCc1ccccc1NCC(=O)Nc1ccc(Cl)c(C(F)(F)F)c1	.	79.8	-	-	-	.
O=C(c1ccc(Cl)c(Cl)c1)c1cnc(Nc2ccccc2)s1	-	86.8	-	-	-	-
Cc1cc(C)c(OCC(=O)Nc2ccccc2N2CCCCC2)c(C)c1	-	.	-	-	-	-
Cc1ccnc(NC(=O)CNC(=O)c2ccc(C)s2)c1	-	.	-	-	-	-
Cc1[nH]n(-c2ncc(-c3ccc(Cl)cc3)s2)c(=O)c1C(c1ccc(Cl)cc1)C(C#N)C#N (configuration not stated)	-	-	-	-	-	96.2
CCN1CCN(C(=O)CN(c2ccc(F)c(Cl)c2)S(C)(=O)=O)CC1	-	-	-	-	-	-
COCC(C)n1c(C)cc(C(=O)CSc2ncccn2)c1C (configuration not stated)	-	-	-	-	-	-
Cc1cc(C)cc(OCC(=O)OCC(=O)c2ccc3c(c2)NC(=O)CO3)c1	-	70	-	-	-	.
CCCOc1ccc(CSCCNC(=S)Nc2ccccc2)cc1	-	67.0	-	-	-	76.7
CCN1CCCC1CNC(=O)c1cc([N+](=O)[O-])c(N(C)C)cc1OC (configuration not stated)	-	.	-	-	-	-
Cc1ccc(NC(=O)C2CCN(S(=O)(=O)c3ccc(N4CCCC4=O)cc3)CC2)cc1Cl	122.0	.	-	-	-	-
Cc1cccc(C(=O)Nc2ccc(C(=O)Nc3ccc(O)cc3)cc2)c1	-	.	-	-	-	95
COc1cc(N=c2ssnc2Cl)cc(OC)c1	-	-	-	-	-	-
COc1cc2nc(CN3CCOCC3)n(CC(=O)NCC(F)(F)F)c(=O)c2cc1OC	-	.	-	-	-	-
SMILES	Beta cell apopt	WT yeast gro inh	T cruzi inh	Efflux pump mplx	Mot1-301 SUMO	CSC inhib
Cc1ccc(C(=O)Nc2cccc(C(F)(F)F)c2)cc1NC(=O)c1c[nH]c2cc(C(F)(F)F)ccc2c1=O	-	.	.	-	-	-
CCCC(=O)N(Cc1cc(=O)[nH]c2ccccc12)c1cccc(C)c1	-	.	-	-	-	-
CCCc1ccc(OCc2ccc(C(=O)N3CCSCC3)o2)cc1	.	.	-	-	-	-
CCOc1cccc(-c2nnc3sc(C4CCCCC4)nn23)c1	-	71	?	-	-	-
O=C1c2[nH]nc(-c3ccccc3O)c2C(c2cccc(Cl)c2)N1Cc1ccco1 (configuration not stated)	-	-	-	-	-	92
O=C(Nc1ccc2cn[nH]c2c1)c1c(Cl)cccc1Cl	.	-	-	-	-	-
Oc1ccc(Br)cc1CNc1cccc2cccnc12	100	.	-	-	-	-
CCCOc1ccc(CNCCCOCC)cc1OC	-	-	63	-	-	-
CCC(C(=O)Nc1ccc(S(=O)(=O)N(C)C2CCN(C)CC2)cc1)c1ccccc1 (configuration not stated)	-	.	.	-	-	.
O=C(CN1C(=O)NC2(CCc3ccccc32)C1=O)c1ccc(Br)cc1 (configuration not stated)	-	.	-	-	278.1	-
O=C(/C=C/c1ccc(F)cc1)Nc1cc(S(=O)(=O)N2CCOCC2)ccc1N1CCCC1	-	-	-	-	-	-
COC(=O)c1ccccc1NC(=O)NC1CCCCC1	-	.	-	-	-	-
O=C(N/N=C/c1cc(Br)cc(Br)c1O)c1cccc(N2CCCC2=O)c1	-	-	61	-	-	-
COc1ccc2cc(/C=N/NC(=O)c3ccc(CN(c4cccc(Cl)c4Cl)S(C)(=O)=O)cc3)c(Cl)nc2c1	-	-	-	-	-	85
Cc1nc(N)sc1N=Nc1ccc(Br)cc1	-	66.3	-	-	-	-
CC(C)(C)C1C/C(=C/c2ccccn2)C(=O)/C(=C/c2ccccn2)C1 (configuration not stated)	109	69	-	-	-	-
Cc1cc([N+](=O)[O-])nn1CC(=O)N/N=C/c1ccc(O)cc1O	-	.	-	-	-	80
CN1CCC(OC(=O)c2ccc(Br)cc2)CC1	-	.	62	-	-	-
O=[N+]([O-])c1ccccc1N=Nc1ccc(O)cc1	-	.	-	-	-	-
Cc1c(Cl)cccc1NC(=S)N(Cc1cccnc1)Cc1ccccc1Cl	-	-	75	-	-	-
O=C(NCC1CC1)c1cc([N+](=O)[O-])cc([N+](=O)[O-])c1	-	.	61	-	-	-
S=C(NCc1ccco1)N1CCN(c2ccccc2Cl)CC1	-	71.8	-	-	-	-
COc1cc(N/N=C(\C)c2ccc(O)c(C)c2)nc(-c2ccccc2)n1	-	-	-	-	-	110
O=C(/C=C/c1cc[n+](CC(=O)c2ccc3cccc4c3c2CC4)cc1)c1ccc2cccc3c2c1CC3	-	.	62.8	-	-	-
COC(=O)/C=C1\OC(c2ccccc2)=CC1=O	-	-	-	-	-	-
SMILES	Beta cell apopt	WT yeast gro inh	T cruzi inh	Efflux pump mplx	Mot1-301 SUMO	CSC inhib
CC[n+]1ccc(/C=C/c2ccc(N(C)C)cc2)c2ccccc21	.	87	.	.	.	.
CCNC(=S)N/N=C(\C)c1ccc2ccccc2c1OC(F)F	-	73	-	-	-	-
c1ccc(-c2nnc(-c3ccccn3)nc2NC2CCCCC2)cc1	96	63	-	-	-	-
COc1ccc(-c2csc(N)n2)cc1F	-	-	-	-	-	-
O=C(CN1CCC(NC(=O)c2ccccc2F)CC1)Nc1ccc2c(c1)OCO2	-	-	-	-	667	-
CC(Oc1ccc(Br)cc1)C(=O)Nc1ccc(S(=O)(=O)N(C)C2CCN(C)CC2)cc1 (configuration not stated)	-	.	56	-	-	-
O=C(c1ccc(Cl)cc1Cl)C1(n2cncn2)Oc2ccccc2C1O (configuration not stated)	-	-	55	-	-	-

Bioassay records (PubChem BioAssay)
